Laboratory results taken from ChEMBL document CHEMBL1687824, “Overexpression of patA and patB, which encode ABC transporters, is associated with fluoroquinolone resistance in clinical isolates of Streptococcus pneumoniae” (2011).

Experiments:
Assay type in all cases: functional
Streptococcus pneumoniae [1] = test: Antibacterial activity against dye-resistant Streptococcus pneumoniae by standardized agar doubling dilution method in presence of 20 ug/ml reserpine efflux pump inhibitor
How it was run: (§1)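 MIC by agar doubling dilution following BSAC guidelines. Strains grown in brain heart infusion broth 24 h at 37°C in 5% CO2. Where an efflux pump inhibitor applies, MIC redetermined with reserpine at 20 μg/ml or sodium orthovanadate at 50 μM. Synergy taken as a fall in MIC of ≥2 dilutions with inhibitor present. Dye resistance defined relative to R6 (both dyes ≥2 dilutions higher).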

Streptococcus pneumoniae [2] = test: Antibacterial activity against wild type Streptococcus pneumoniae R6 by standardized agar doubling dilution method in presence of 20 ug/ml reserpine efflux pump inhibitor; how it was run: as §1
Streptococcus pneumoniae [3] = test: Antibacterial activity against fluoroquinolone, dye-resistant Streptococcus pneumoniae by standardized agar doubling dilution method in presence of 20 ug/ml reserpine efflux pump inhibitor; how it was run: as §1
Streptococcus pneumoniae [4] = test: Antibacterial activity against fluoroquinolone, dye-resistant Streptococcus pneumoniae by standardized agar doubling dilution method; how it was run: as §1
Streptococcus pneumoniae [5] = test: Antibacterial activity against fluoroquinolone-resistant Streptococcus pneumoniae by standardized agar doubling dilution method in presence of 20 ug/ml reserpine efflux pump inhibitor; how it was run: as §1
Streptococcus pneumoniae [6] = test: Antibacterial activity against dye-resistant Streptococcus pneumoniae by standardized agar doubling dilution method; how it was run: as §1
Streptococcus pneumoniae [7] = test: Antibacterial activity against wild type Streptococcus pneumoniae M3 NCTC 7466 type 2 by standardized agar doubling dilution method; how it was run: as §1
Streptococcus pneumoniae [8] = test: Antibacterial activity against wild type Streptococcus pneumoniae M4 NCTC 7465 type 1 by standardized agar doubling dilution method; how it was run: as §1
Streptococcus pneumoniae [9] = test: Antibacterial activity against fluoroquinolone, dye-susceptible Streptococcus pneumoniae by standardized agar doubling dilution method in presence of 20 ug/ml reserpine efflux pump inhibitor; how it was run: as §1
Streptococcus pneumoniae [10] = test: Antibacterial activity against fluoroquinolone, dye-susceptible Streptococcus pneumoniae by standardized agar doubling dilution method; how it was run: as §1
Streptococcus pneumoniae [11] = test: Antibacterial activity against wild type Streptococcus pneumoniae M3 NCTC 7466 type 2 by standardized agar doubling dilution method in presence of 20 ug/ml reserpine efflux pump inhibitor; how it was run: as §1
Streptococcus pneumoniae [12] = test: Antibacterial activity against wild type Streptococcus pneumoniae M4 NCTC 7465 type 1 by standardized agar doubling dilution method in presence of 20 ug/ml reserpine efflux pump inhibitor; how it was run: as §1
Streptococcus pneumoniae [13] = test: Antibacterial activity against wild type Streptococcus pneumoniae R6 by standardized agar doubling dilution method; how it was run: as §1
Streptococcus pneumoniae [14] = test: Antibacterial activity against fluoroquinolone-resistant Streptococcus pneumoniae by standardized agar doubling dilution method; how it was run: as §1

CCn1cc(C(=O)O)c(=O)c2cc(F)c(N3CCNCC3)cc21 [NORFLOXACIN]
4 µg/mL: MIC (Streptococcus pneumoniae [6]) | MIC90 (Streptococcus pneumoniae [6]) | MIC (Streptococcus pneumoniae [7]) | MIC90 (Streptococcus pneumoniae [10]) | MIC (Streptococcus pneumoniae [12]) | MIC (Streptococcus pneumoniae [13])
2 µg/mL: MIC (Streptococcus pneumoniae [2]) | MIC (Streptococcus pneumoniae [11])
8 µg/mL: MIC90 (Streptococcus pneumoniae [3]) | MIC90 (Streptococcus pneumoniae [5]) | MIC (Streptococcus pneumoniae [8])
32 µg/mL: MIC90 (Streptococcus pneumoniae [4]) | MIC90 (Streptococcus pneumoniae [14])
1 µg/mL: MIC (Streptococcus pneumoniae [1]) | MIC90 (Streptococcus pneumoniae [1]) | MIC (Streptococcus pneumoniae [9]) | MIC90 (Streptococcus pneumoniae [9])
